Shown are actives, neighbours in structure and some others; about 4.9% of the full set was active somewhere.
STAT1 act – activators of IFN-gamma induced STAT1 signaling; NIH 3T3 STAT1-luciferase reporter, luminescence; 100% = IFN-gamma alone, no compound; activation (% of control), % at 5.5 µM; 200,000 compounds, 2.6% hits;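 active means activation above the screen-wide mean activation plus 3 SD, cut at about 130% in these data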;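 further: raw ratio to IFN-gamma control signal so 100% means no change and 0% no light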
STAT3 inh – reduces IL-6 driven STAT3 reporter signal. inhibition, % at 5.5 µM. U3A cells, IL-6 STAT3-luciferase reporter, luminescence; host cell line lacks STAT1. 190,000 compounds, 0.89% hits;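 active means inhibition above the mean inhibition across all screened compounds plus 3 SD, cut at about 44% in these data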;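 further: 0% = DMSO only wells and 100% = 100 µM nifuroxazide control wells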
STAT3 activator – activators of IL-6 induced STAT3 signaling | U3A cells, IL-6 STAT3-luciferase reporter, luminescence; 100% = signal with IL-6 EC80 alone | 190,000 compounds, 0.91% hits | activation (% of control), % at 5.6 µM | AID 871;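 active means activation above the screen-wide mean of compound activation plus 3 SD, cut at about 130% in these data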;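 further: 0% = background luminescence of wells with medium and substrate only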
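Assay system – human STAT1-deficient U3A cells with stable STAT3-luciferase reporter · Also added – IL-6 (33 ng/mL) · Schedule – compound 1 h, then IL-6 6 h at 37 °C · Technique – reporter luminescence signal · Evaluation – % activation versus median of IL-6-stimulated wells · Benchmarks – IL-6-only wells as 100% reference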
NF-kB neuron act – NF-kB expression increase, human neuronal cells; NF-kB reporter expression; hits give high values; 190,000 compounds, 1.6% hits; AID 1239; fold change at 12.5 µM; in the data active means fold change above about 3.3
APP 5'UTR act – APP 5'UTR luciferase reporter activation. SH-SY5Y APP 5'UTR luciferase reporter, luminescence; zero percent = DMSO vehicle wells. activation, % at 2 µM. 190,000 compounds, 1% hits. AID 1276;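 active means activation above a set limit, based on mean plus 3 SD of controls, cut at about 140% in these data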
STAT1 inh – reduces IFN-gamma driven STAT1 reporter signal; NIH 3T3 STAT1-luciferase reporter, luminescence; inhibition, % at 5.5 µM; 200,000 compounds, 0.35% hits; AID 920;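 active means inhibition above a set limit, the mean inhibition across all tested compounds plus 3 SD, cut at about 34% in these data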;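 further: 0% = IFN-gamma with DMSO and 100% = IFN-gamma with 300 µM nifuroxazide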
STAT1 act conf – STAT1 activation, confirmation assay | shares compounds with STAT1 act | NIH 3T3 STAT1-luciferase reporter, IFN-gamma potentiation, luminescence; 100% = IFN-gamma EC80 alone, no compound | activation (% of control), % at 5.7 µM | 1,200 compounds, 97% hits | AID 1262;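 active means activation above a set limit carried over from the earlier primary STAT1 screen, cut at about 140% in these data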;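 further: simple ratio to median IFN-gamma plus DMSO wells so 0% means no light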
NFkB act – activates NF-kappaB, counter-screen to STAT1 activators; shares compounds with STAT1 act; AID 1306; HEK293T NF-kB luciferase reporter, TNF-alpha stimulated, luminescence; 100% = TNF-alpha with vehicle only; 1,200 compounds, 43% hits; activation (% of control), % at 5.7 µM;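 active means activation above the mean of solvent-only control wells plus 3 SD, set per campaign, cut at about 130% in these data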;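 further: TNF-alpha given at a submaximal dose yielding about 80% of full reporter signal; values are well signal over median control so 100% means no change and 0% no light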
STAT3 act 2 – counter-screen for STAT1 activators: human STAT3 activation; AID 1316; U3A cells STAT3-luciferase reporter, IL-6, luminescence; cells lack STAT1; 100 = IL-6 alone, no compound effect; shares compounds with STAT1 act; 1,200 compounds, 46% hits; activation (% of control), % at 5.7 µM;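 active means activation above the solvent-only control well mean plus 3 SD, set per plate batch, cut at about 110% in these data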;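 further: 0% = no luminescence and 100% = median IL-6 plus DMSO wells; higher means more STAT3 reporter activation so hits are non-selective activators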
Numbers without * were called inactive; . = not tested or not shown.

SMILES	STAT1 act	STAT3 inh	STAT3 activator	NF-kB neuron act	APP 5'UTR act	STAT1 inh	STAT1 act conf	NFkB act	STAT3 act 2
CCn1cnc2sc(-c3ccccc3)cc2c1=O	158*	1	108	5.4*	182*	-64	205*	130	109
COCCCNC(=O)CC1C(=O)N(Cc2ccccc2)C(C)c2nc3ccccc3n21 (stereo not drawn)	102	-4	105	1.1	17	-3	.	.	.
O=C(NCCc1ccccc1)c1ccc(Cl)nc1	156*	8	97	3	73	-54	163*	118	121*
Cc1ccc(C(=O)CC(=O)COc2ccc(Cl)cc2C)cc1	105	-3	102	0.85	-1	-6	.	.	.
Cn1nnnc1SCc1ccc(C(=O)Nc2ccccc2F)cc1	106	18	93	1.5	44	-7	.	.	.
Cc1cc(C)c(C)c(N=Nc2nc3ccccc3n2C)c1C	107	21	83	1.5	56	-8	.	.	.
CN(C)C(=O)COc1ncnc2scc(-c3ccc(F)cc3)c12	99	10	101	1	8	-1	.	.	.
COc1ncccc1-c1nnn(-c2ccc(F)cc2)n1	155*	.	.	3.8*	106	-57	194*	132	112*
CCn1cc(CNCc2cn(C)nc2-c2ccc(C3CCCCC3)cc2)cn1	108	9	102	0.67	-12	-9	.	.	.
Cc1c(-c2nc(N)nc(Nc3ccccc3)n2)oc2ccccc12	164*	-1	106	3	154*	-71	211*	148*	107
O=C(NCCSc1ccccc1)c1ccc(Br)cc1	157*	3	98	10*	180*	-64	205*	116	111*
COC(=O)c1ccc(N/C=C/C(=O)c2ccc(OC)c(OC)c2)cc1	111	9	99	1.1	13	-12	.	.	.
O=C(NCCC1=CCCCC1)c1ccc(F)cc1	166*	32	73	1.1	210*	-76	200*	107	102
COc1ccc2cc(C(=O)C3CCCN(C(=O)c4cc5nc(C)cc(C)n5n4)C3)ccc2c1 (stereo not drawn)	106	14	98	1	11	-8	.	.	.
CCN(CC)c1ccc(C=NCCc2ccc(S(N)(=O)=O)cc2)cc1	101	2	105	0.97	11	-1	.	.	.
COc1ccccc1/C=C/C(=O)Nc1ccc2c(c1)OCCO2	179*	4	96	8.4*	134	-89	238*	124	105
Cc1ccn2c(c1)nc(=S)n2C(=O)c1ccccc1	283*	-11	113	1.1	189*	-202	518*	185*	138*
Cc1ccc(NC(=O)c2noc3c2CCCCC3)cc1C	198*	35	74	4.9*	237*	-109	271*	122	96
CCCC(=O)N1CCN(c2ccc(NC(=O)c3ccc([N+](=O)[O-])o3)cc2Cl)CC1	124	4	101	.	-98	-28	.	.	.
Cc1cc(C(=O)CN2C(=O)NC3(CCCCC3)C2=O)c(C)n1Cc1ccco1	158*	-19	120	1.2	122	-68	180*	137*	134*
COc1ccc(C(=O)c2oc3ccc(OC)cc3c2N)cc1	151*	1	98	5.9*	190*	-59	139*	148*	111*
O=C(/C=C/c1ccco1)NC(=S)NNC(=O)c1ccco1	96	6	96	1.1	-2	4	.	.	.
COc1ccc(C(=O)Nc2ccc(N3CCN(C(=O)C(C)C)CC3)cc2)cc1[N+](=O)[O-]	96	4	93	0.98	-11	4	.	.	.
CCC(C)(C)NC(=O)C(Sc1ccccc1)c1ccccc1 (stereo not drawn)	97	13	98	1.1	19	3	.	.	.

Source: PubChem BioAssay
